Data: ChEMBL document CHEMBL1671620, “Mutations in the fks1 gene in Candida albicans, C. tropicalis, and C. krusei correlate with elevated caspofungin MICs uncovered in AM3 medium using the method of the European Committee on Antibiotic Susceptibility Testing” (2008)
Values after ≈ are worked out from the molar mass of the structure shown.

Columns and labels:
Candida tropicalis [1] = test: Antifungal activity against Candida tropicalis ATCC 750 expressing wild type 1,3-beta-glucan synthase grown on RPMI media after 48 hrs by EUCAST microdilution method; type: functional; settings: ATCC 750, 24 h, in the assay text read “24 hrs” for “48 hrs”
How it was run: (§1)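 EUCAST (AFST-EUCAST) broth microdilution with caspofungin at 0.015 to 8 μg/ml final, in RPMI 1640 buffered to pH 7.0 with 0.165 M MOPS and glucose added to 2% final. Final inoculum was 10⁵ yeast cells/ml. Plates were incubated at 35°C in humid ambient air and read spectrophotometrically after shaking at 24 h and 48 h. MIC was ≥50% growth reduction versus drug-free well; 90% end point also read at both times.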

Pichia kudriavzevii [2] = test: Antifungal activity against Candida krusei ATCC 6258 expressing wild type 1,3-beta-glucan synthase grown on AM3 media after 48 hrs by EUCAST microdilution method; type: functional; settings: ATCC 6258, 24 h, in the assay text read “after 24 hrs” for “after 48 hrs”
How it was run: as §1, with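 “AM3” for “RPMI 1640 buffered to pH 7.0”, “with” for “with 0.165 M MOPS and”, “cells/ml, with microplates prepared in batches and stored at −20°C.” for “cells/ml.”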

Candida albicans [3] = test: Antifungal activity against Candida albicans isolate B311 expressing wild type 1,3-beta-glucan synthase grown on AM3 media after 48 hrs by EUCAST microdilution method; type: functional; settings: isolate B311, 24 h, in the assay text read “24 hrs” for “48 hrs”
How it was run: as §1, with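 “AM3” for “RPMI 1640 buffered to pH 7.0”, “with” for “with 0.165 M MOPS and”, “cells/ml, with microplates prepared in batches and stored at −20°C.” for “cells/ml.”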

Candida tropicalis [4] = test: Antifungal activity against Candida tropicalis isolate 2 harboring 1,3-beta-glucan synthase HS1 point mutant grown on AM3 media after 24 hrs by EUCAST microdilution method; settings: isolate 2, 24 h
Candida albicans [5] = test: Antifungal activity against Candida albicans isolate 24 harboring 1,3-beta-glucan synthase HS1 point mutant grown on RPMI media after 24 hrs by EUCAST microdilution method; settings: isolate 24, 24 h
Candida albicans [6] = test: Antifungal activity against Candida albicans isolate 18 expressing wild type 1,3-beta-glucan synthase grown on AM3 media after 24 hrs by EUCAST microdilution method; settings: isolate 18, 24 h
Candida albicans [7] = test: Antifungal activity against Candida albicans isolate 4 expressing wild type 1,3-beta-glucan synthase grown on AM3 media after 48 hrs by EUCAST microdilution method; type: functional; settings: isolate 4, 24 h, in the assay text read “after 24 hrs” for “after 48 hrs”
How it was run: as §1, with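 “AM3” for “RPMI 1640 buffered to pH 7.0”, “with” for “with 0.165 M MOPS and”, “cells/ml, with microplates prepared in batches and stored at −20°C.” for “cells/ml.”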

Candida albicans [8] = test: Antifungal activity against Candida albicans isolate 6 expressing wild type 1,3-beta-glucan synthase grown on RPMI media after 24 hrs by EUCAST microdilution method; settings: isolate 6, 24 h
Candida albicans [9] = test: Antifungal activity against Candida albicans isolate 2 expressing wild type 1,3-beta-glucan synthase grown on AM3 media after 48 hrs by EUCAST microdilution method; type: functional; settings: isolate 2, 24 h, in the assay text read “24 hrs” for “48 hrs”
How it was run: as §1, with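 “AM3” for “RPMI 1640 buffered to pH 7.0”, “with” for “with 0.165 M MOPS and”, “cells/ml, with microplates prepared in batches and stored at −20°C.” for “cells/ml.”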

Candida albicans [10] = test: Antifungal activity against Candida albicans isolate 22 harboring 1,3-beta-glucan synthase HS1 point mutant grown on AM3 media after 24 hrs by EUCAST microdilution method; settings: isolate 22, 24 h
Candida albicans [11] = test: Antifungal activity against Candida albicans isolate 10 expressing wild type 1,3-beta-glucan synthase grown on AM3 media after 48 hrs by EUCAST microdilution method; type: functional; settings: isolate 10, 24 h, in the assay text read “after 24 hrs” for “after 48 hrs”
How it was run: as §1, with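 “AM3” for “RPMI 1640 buffered to pH 7.0”, “with” for “with 0.165 M MOPS and”, “cells/ml, with microplates prepared in batches and stored at −20°C.” for “cells/ml.”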

Pichia kudriavzevii [12] = test: Antifungal activity against Candida krusei isolate 1 harboring 1,3-beta-glucan synthase HS1 point mutant grown on RPMI media after 24 hrs by EUCAST microdilution method; settings: isolate 1, 24 h
Candida albicans [13] = test: Antifungal activity against Candida albicans isolate 5 expressing wild type 1,3-beta-glucan synthase grown on RPMI media after 24 hrs by EUCAST microdilution method; settings: isolate 5, 24 h
Candida albicans [14] = test: Antifungal activity against Candida albicans isolate 9 expressing wild type 1,3-beta-glucan synthase grown on RPMI media after 24 hrs by EUCAST microdilution method; settings: isolate 9, 24 h
Pichia kudriavzevii [15] = test: Antifungal activity against Candida krusei ATCC 6258 expressing wild type 1,3-beta-glucan synthase grown on RPMI media after 24 hrs by EUCAST microdilution method; settings: ATCC 6258, 24 h
Candida albicans [16] = test: Antifungal activity against Candida albicans isolate 10 expressing wild type 1,3-beta-glucan synthase grown on RPMI media after 24 hrs by EUCAST microdilution method; settings: isolate 10, 24 h
Candida albicans [17] = test: Antifungal activity against Candida albicans isolate 11 expressing wild type 1,3-beta-glucan synthase grown on RPMI media after 24 hrs by EUCAST microdilution method; settings: isolate 11, 24 h
Candida albicans [18] = test: Antifungal activity against Candida albicans isolate 25 expressing wild type 1,3-beta-glucan synthase grown on AM3 media after 48 hrs by EUCAST microdilution method; type: functional; settings: isolate 25, 24 h, in the assay text read “after 24 hrs” for “after 48 hrs”
How it was run: as §1, with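 “AM3” for “RPMI 1640 buffered to pH 7.0”, “with” for “with 0.165 M MOPS and”, “cells/ml, with microplates prepared in batches and stored at −20°C.” for “cells/ml.”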

Pichia kudriavzevii [19] = test: Antifungal activity against Candida krusei isolate 1 harboring 1,3-beta-glucan synthase HS1 point mutant grown on AM3 media after 24 hrs by EUCAST microdilution method; settings: isolate 1, 24 h
Candida albicans [20] = test: Antifungal activity against Candida albicans isolate 20 harboring 1,3-beta-glucan synthase HS1 point mutant grown on AM3 media after 24 hrs by EUCAST microdilution method; settings: isolate 20, 24 h
Candida albicans [21] = test: Antifungal activity against Candida albicans isolate 8 expressing wild type 1,3-beta-glucan synthase grown on RPMI media after 24 hrs by EUCAST microdilution method; settings: isolate 8, 24 h
Candida albicans [22] = test: Antifungal activity against Candida albicans isolate 7 expressing wild type 1,3-beta-glucan synthase grown on RPMI media after 24 hrs by EUCAST microdilution method; settings: isolate 7, 24 h
Candida albicans [23] = test: Antifungal activity against Candida albicans isolate 16 expressing wild type 1,3-beta-glucan synthase grown on RPMI media after 24 hrs by EUCAST microdilution method; settings: isolate 16, 24 h
Candida albicans [24] = test: Antifungal activity against Candida albicans isolate 17 expressing wild type 1,3-beta-glucan synthase grown on RPMI media after 24 hrs by EUCAST microdilution method; settings: isolate 17, 24 h
Candida albicans [25] = test: Antifungal activity against Candida albicans isolate B311 expressing wild type 1,3-beta-glucan synthase grown on RPMI media after 24 hrs by EUCAST microdilution method; settings: isolate B311, 24 h

CC[C@H](C)C[C@H](C)CCCCCCCCC(=O)N[C@H]1C[C@@H](O)[C@@H](NCCN)NC(=O)[C@@H]2[C@@H](O)CCN2C(=O)[C@H]([C@H](O)CCN)NC(=O)[C@H]([C@H](O)[C@@H](O)c2ccc(O)cc2)NC(=O)[C@@H]2C[C@@H](O)CN2C(=O)[C@H]([C@@H](C)O)NC1=O [CASPOFUNGIN]
MIC (Candida tropicalis [1]): 0.5 µg/mL (≈ 0.457 µM)
MIC (Pichia kudriavzevii [2]): 0.06 µg/mL (≈ 0.0549 µM)
MIC (Candida albicans [3]): 0.06 µg/mL (≈ 0.0549 µM)
MIC (Candida tropicalis [4]): 1 µg/mL (≈ 0.915 µM)
MIC (Candida albicans [5]): 4 µg/mL (≈ 3.66 µM)
MIC (Candida albicans [6]): 0.015 µg/mL (≈ 0.0137 µM)
MIC (Candida albicans [7]): 0.03 µg/mL (≈ 0.0274 µM)
MIC (Candida albicans [8]): 0.5 µg/mL (≈ 0.457 µM)
MIC (Candida albicans [9]): 0.03 µg/mL (≈ 0.0274 µM)
MIC (Candida albicans [10]): 1 µg/mL (≈ 0.915 µM)
MIC (Candida albicans [11]): 0.06 µg/mL (≈ 0.0549 µM)
MIC (Pichia kudriavzevii [12]): 8 µg/mL (≈ 7.32 µM)
MIC (Candida albicans [13]): 0.5 µg/mL (≈ 0.457 µM)
MIC (Candida albicans [14]): 0.5 µg/mL (≈ 0.457 µM)
MIC (Pichia kudriavzevii [15]): 1 µg/mL (≈ 0.915 µM)
MIC (Candida albicans [16]): 0.5 µg/mL (≈ 0.457 µM)
MIC (Candida albicans [17]): 0.5 µg/mL (≈ 0.457 µM)
MIC (Candida albicans [18]): 0.03 µg/mL (≈ 0.0274 µM)
MIC (Pichia kudriavzevii [19]): 4 µg/mL (≈ 3.66 µM)
MIC (Candida albicans [20]): 2 µg/mL (≈ 1.83 µM)
MIC (Candida albicans [21]): 0.5 µg/mL (≈ 0.457 µM)
MIC (Candida albicans [22]): 0.5 µg/mL (≈ 0.457 µM)
MIC (Candida albicans [23]): 0.5 µg/mL (≈ 0.457 µM)
MIC (Candida albicans [24]): 0.5 µg/mL (≈ 0.457 µM)
MIC (Candida albicans [25]): 0.5 µg/mL (≈ 0.457 µM)
